# From ChEMBL document CHEMBL1129983, “Synthesis and structure-activity relationships of carboxylated chalcones: a novel series of CysLT1 (LTD4) receptor antagonists” (J Med Chem, 1997)
# Species on record: Cavia porcellus
# Assay: Inhibition of ovalbumin-induced contraction (10 ng/mL) of guinea pig trachea at 10 uM
# Format: functional
# Settings: not given
# How it was run: (§1)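 Ovalbumin-sensitized male Hartley guinea pigs (2 mg ip, ≥2 weeks prior). Tracheal ring strips in Krebs with 3 µM indomethacin, 37 °C, 95% O2/5% CO2, 0.5 g tension, 60 min equilibration. Drug 10 µM preincubated 30 min, then ovalbumin challenge for 20–60 min, followed by 10 µM carbachol. Antigen response expressed as percent of the carbachol contraction.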
row,Structure (SMILES),Inhibition [%]
1,O=C(/C=C/c1cccc(/C=C/c2ccc3ccccc3n2)c1)c1cc(OCc2nn[nH]n2)ccc1O,0
2,CCCc1c(OCC(O)COc2ccc3c(=O)cc(C(=O)O)oc3c2CCC)ccc(C(C)=O)c1O (stereo not given) [FPL-55712],38

# Species on record: Cavia porcellus
# Assay: Inhibition of ovalbumin-induced contraction (10 ng/mL) of guinea pig trachea at 10 uM.
# Format: functional
# Settings: not given
# How it was run: as §1
row,Structure (SMILES),Inhibition [%]
1,O=C(Nc1cccc2c(=O)cc(-c3nnn[nH]3)oc12)c1ccc(OCCCCc2ccccc2)cc1,80
2,O=C(O)c1cccc(C(=O)/C=C/c2cccc(/C=C/c3ccc4ccccc4n3)c2)c1O,0
3,O=C(/C=C/c1ccc(OCc2ccc3ccccc3n2)cc1)c1cc(-c2nn[nH]n2)ccc1O,52

# Molecular target: T1, Cysteinyl leukotriene receptor 1 (Cavia porcellus) (UniProt Q2NNR5)
# T1 sequence (whole entry): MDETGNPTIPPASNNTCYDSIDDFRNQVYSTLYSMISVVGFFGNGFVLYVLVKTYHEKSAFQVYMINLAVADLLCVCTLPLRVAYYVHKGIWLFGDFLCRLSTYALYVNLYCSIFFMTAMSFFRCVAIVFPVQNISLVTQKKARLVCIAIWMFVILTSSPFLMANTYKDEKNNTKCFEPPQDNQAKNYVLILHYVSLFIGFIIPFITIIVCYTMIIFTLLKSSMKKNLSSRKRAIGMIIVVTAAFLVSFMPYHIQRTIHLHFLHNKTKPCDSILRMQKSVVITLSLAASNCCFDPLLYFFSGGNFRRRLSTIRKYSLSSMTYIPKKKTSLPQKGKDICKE
# Assay: Percent inhibition against Cysteinyl leukotriene D4 receptor in guinea pig lung membranes using [3H]LTD4 4 at 10 e-5 M
# Format: cell membranes
# Settings: Membrane
# How it was run: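 Same [3H]LTD4 (0.2 nM) filtration binding with guinea pig lung membranes, PIPES pH 7.5, 22 °C, 30 min. Percent inhibition = (maximum binding − counts at highest drug concentration) / maximum binding × 100.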
row,inhibition [%],Structure (SMILES)
1,38,N#Cc1ccc(O)c(C(=O)/C=C/c2cccc(OCc3ccc4ccccc4n3)c2)c1
2,7,N#Cc1ccc(C(=O)/C=C/c2cccc(OCc3ccc4ccccc4n3)c2)cc1
3,42,CCCCOc1ccc(C(=O)O)cc1C(=O)/C=C/c1ccc(OCc2ccc3ccccc3n2)cc1
4,16,CCOC(=O)c1ccc(O)c(C(=O)/C=C/c2ccc(OCc3ccc4ccccc4n3)cc2)c1
5,0,O=C(O)c1ccc(O)c(C(=O)/C=C/c2ccccc2OCc2ccccc2)c1
6,4,O=C(/C=C/c1ccc(OCc2ccc3ccccc3c2)cc1)c1cc(-c2nn[nH]n2)ccc1O
7,18,O=C(O)c1ccc(O)c(C(=O)/C=C/c2ccccc2OCc2ccc3ccccc3n2)c1
8,23,O=C(O)c1ccc(O)c(C(=O)/C=C/c2ccc(OCc3ccccc3)cc2)c1
9,9,N#Cc1ccc(C(=O)/C=C/c2ccc(OCc3ccc4ccccc4n3)cc2)cc1

# Tested on: Cavia porcellus
# Assay: Inhibition of LTD4 induced increase of vascular permeability after injection of 10 ng/site at 10 mg/kg intraperitoneally
# Format: functional
# Settings: ip, route intraperitoneal
# How it was run: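 Male Hartley guinea pigs (~300 g), fasted 24 h with water available, dosed ip at 10 mg/kg in 0.5% carboxymethylcellulose or saline. One hour later Evans blue 50 mg/kg iv, then LTD4 intradermally on the back. Dorsal skin removed 30 min later, dye extracted and quantified. Reported as percent inhibition versus control.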
row,Structure (SMILES),inhibition in vivo at 10 mg/kg [%]
1,O=C(O)c1cc(Cl)cc(C(=O)/C=C/c2cccc(/C=C/c3ccc4ccccc4n3)c2)c1O,< 10
2,O=C(O)c1cccc(C(=O)/C=C/c2cccc(/C=C/c3ccc4ccccc4n3)c2)c1O,< 10
3,O=C(/C=C/c1ccc(OCc2ccc3ccccc3n2)cc1)c1cc(-c2nn[nH]n2)ccc1O,72

# Molecular target: Cysteinyl leukotriene receptor 1 (Cavia porcellus)
# Assay: Displacement of [3H]LTD4 from Cysteinyl leukotriene D4 receptor in guinea pig lung membranes
# Settings: not given
row,Kd [nM],Structure (SMILES)
1,208,CC(C)(C)c1cc(C(=O)O)c(O)c(C(=O)/C=C/c2cccc(/C=C/c3ccc4ccccc4n3)c2)c1
2,357,COC(=O)c1ccc(OC)c(C(=O)/C=C/c2ccc(OCc3ccc4ccccc4n3)cc2)c1
3,928,O=C(O)c1ccc(C(=O)/C=C/c2cccc(OCc3ccc4ccccc4n3)c2)c(O)c1
4,4310,N#Cc1ccc(O)c(C(=O)/C=C/c2ccc(OCc3ccc4ccccc4n3)cc2)c1
5,140,O=C(O)c1cc(F)cc(C(=O)/C=C/c2cccc(/C=C/c3ccc4ccccc4n3)c2)c1O
6,175,O=C(O)COc1ccc(O)c(C(=O)/C=C/c2cccc(/C=C/c3ccc4ccccc4n3)c2)c1
7,205,O=C(O)c1cc(Br)cc(C(=O)/C=C/c2cccc(OCc3ccc4ccccc4n3)c2)c1O
8,188,COc1ccc(C(=O)O)cc1C(=O)/C=C/c1ccc(OCc2ccc3ccccc3n2)cc1
9,585,O=C(O)c1ccc(O)c(C(=O)/C=C/c2ccc(/C=C/c3ccc4ccccc4n3)cc2)c1
10,196,O=C(/C=C/c1ccc(OCc2ccc3ccc(Cl)cc3n2)cc1)c1cc(-c2nn[nH]n2)ccc1O
11,10500,CCOCCn1c(COc2cccc(/C=C/C(=O)c3cc(Cl)cc(C(=O)O)c3O)c2)nc2ccccc21
12,209,O=C(/C=C/c1cccc(OCc2ccc3ccccc3n2)c1)c1cc(-c2nn[nH]n2)ccc1O
13,732,O=C(O)c1cc(Cl)cc(C(=O)/C=C/c2ccc(OCc3ccc4ccccc4n3)cc2)c1O
14,527,CCOCCn1c(COc2ccc(/C=C/C(=O)c3cc(-c4nn[nH]n4)ccc3O)cc2)nc2ccccc21
15,19200,O=C(/C=C/c1cccc(OCc2ccc3ccccc3c2)c1)c1cc(-c2nn[nH]n2)ccc1O
16,307,O=C(O)c1cccc(C(=O)/C=C/c2ccc(OCc3ccc4ccccc4n3)cc2)c1O

row,Kd [nM],Structure (SMILES)
1,8850,CCOCCn1c(COc2cccc(/C=C/C(=O)c3cc(-c4nn[nH]n4)ccc3O)c2)nc2ccccc21
2,396,O=C(O)c1cc(F)cc(C(=O)/C=C/c2ccc(OCc3ccc4ccccc4n3)cc2)c1O
3,21,O=C(/C=C/c1cccc(/C=C/c2ccc3ccccc3n2)c1)c1cc(-c2nn[nH]n2)ccc1O
4,26,O=C(O)c1cccc(C(=O)/C=C/c2cccc(/C=C/c3ccc4ccccc4n3)c2)c1O
5,200,O=C(O)c1cccc(C(=O)/C=C/c2ccc(/C=C/c3ccc4ccccc4n3)cc2)c1O
6,204,O=C(O)COc1ccc(C(=O)/C=C/c2cccc(/C=C/c3ccc4ccccc4n3)c2)c(O)c1
7,449,N#Cc1cc(Cl)cc(C(=O)/C=C/c2cccc(/C=C/c3ccc4ccccc4n3)c2)c1O
8,11100,O=C(O)c1ccc(O)c(C(=O)/C=C/c2ccc3ccccc3n2)c1
9,62400,CCOCCn1c(COc2ccc(/C=C/C(=O)c3ccc(C(=O)O)cc3O)cc2)nc2ccccc21
10,1210,O=C(O)c1ccc(C(=O)/C=C/c2ccc(OCc3ccc4ccccc4n3)cc2)c(O)c1
11,2100,O=C(O)c1cc(Br)cc(C(=O)/C=C/c2ccc(OCc3ccc4ccccc4n3)cc2)c1O
12,14800,O=C(O)c1cc(Br)cc2c(=O)cc(-c3ccc4ccccc4n3)oc12
13,239,O=C(/C=C/c1ccc(/C=C/c2ccc3ccc(Cl)cc3n2)cc1)c1cc(-c2nn[nH]n2)ccc1O
14,233,O=C(/C=C/c1ccc(OCc2nccs2)cc1)c1cc(-c2nn[nH]n2)ccc1O
15,828,O=C(/C=C/c1cccc(/C=C/c2ccc3ccccc3n2)c1)c1cc(Cl)cc(-c2nn[nH]n2)c1O

# Species on record: Cavia porcellus
# Assay: Inhibition of LTD4 induced contraction of guinea pig ileum
# Format: functional
# Settings: not given
# How it was run: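 Male guinea pig ileum segments (2 cm), 20 mL organ bath, Tyrode's with atropine and pyrilamine (10⁻⁶ M each), 29 °C, 95% O2/5% CO2, 1.0 g resting tension, isotonic recording. Compounds in DMSO (10⁻⁵ to 3 × 10⁻⁹ M) preincubated 30 min; indomethacin 10⁻⁶ M added 10 min before 10⁻⁸ M LTD4. IC50 from percent inhibition across concentrations.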
row,IC50 [nM],Structure (SMILES)
1,190,Cn1c(COc2ccc(/C=C/C(=O)c3cc(-c4nn[nH]n4)ccc3O)cc2)nc2ccccc21
2,23,O=C(/C=C/c1cccc(/C=C/c2ccc3ccccc3n2)c1)c1cc(OCc2nn[nH]n2)ccc1O
3,360,O=C(O)c1cc(Cl)cc(C(=O)/C=C/c2cccc(/C=C/c3ccc4ccccc4n3)c2)c1O
4,46,O=C(/C=C/c1cccc(/C=C/c2ccc3ccccc3n2)c1)c1cc(-c2nn[nH]n2)ccc1O
5,52,O=C(O)c1cccc(C(=O)/C=C/c2cccc(/C=C/c3ccc4ccccc4n3)c2)c1O
6,240,O=C(/C=C/c1ccc(OCc2ccc3ccccc3n2)cc1)c1cc(-c2nn[nH]n2)ccc1O

# Tested on: Cavia porcellus
# Assay: Inhibition of LTD4 induced increase of vascular permeability after injection of 10 ng/site at […] intraperitoneally
# Format: functional
# Settings: not given
row,Structure (SMILES),Inhibition [%]
1,O=C(Nc1cccc2c(=O)cc(-c3nnn[nH]3)oc12)c1ccc(OCCCCc2ccccc2)cc1,100
